For assay [1], the system named is human OCRL ASHRhoGAP domain. The assay is described as follows: Peptide array overlay with GST-hOCRL-ASHRhoGAP. The class given is binding. Conditions: summary statement, test not specified at the place.
For assay [2], the system named is endogenous OCRL (mouse brain extracts). The assay is described as follows: GST-F&H peptide pull down of endogenous OCRL from mouse brain extracts. The note with it: GST fusions of 13 amino acid F&H motif peptides, Ses2 and APPL1 as positive controls. The class given is binding.
In assay [3] the test system is F&H surface of Dd5P4 (GFP-Dd5P4 WT vs W620A). As to the kind of experiment: GFP immunoprecipitation and mass spectrometry of GFP-Dd5P4 interactors. Type of assay: binding, Dictyostelium discoideum. The note with it: triplicate GFP immunoprecipitates; Dd5P4- cells expressing GFP-Dd5P4 WT vs W620A; label-free quantitation. The method in brief: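 Cells were grown to 80% confluency in HL5 (glucose, vitamins, trace elements), with fusion strains under 5 µg/ml G418. Lysis buffer: 20 mM Tris pH 8, 10% glycerol, 100 mM NaCl, 1 mM EDTA, 1 mM DTT. Untransfected WT cells served as negative control. Beads were digested overnight with trypsin at 37°C, then StageTip-desalted. C18 nanoLC used a 95-min 5–30% acetonitrile gradient into a Q Exactive, with data-dependent top-10 MS/MS.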

Assay [4] relates to endogenous OCRL (Cos7 cells). The assay is described as follows: Frabin-GFP anti-GFP co-immunoprecipitation with endogenous OCRL in Cos7 cells. Type of assay: binding. Conditions: full length Frabin-GFP, GFP-trap beads, Western blot. The method in brief:
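Frabin-GFP expressed in Cos7 cells by nucleofection, then pulled down on GFP-trap beads and washed extensively. Western blot detected Frabin-GFP with anti-GFP antibody and endogenous OCRL with mouse anti-human OCRL antibody.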

“Also recorded” adds a separate entry of the source.

As for AFHQRHETFRNAI* [Frabin], the “strength of Frabin F&H peptide interaction with OCRL” value in assay [1] is “strong”. Moreover, the “enrichment of endogenous OCRL by GST-F&H peptide” value in assay [2] was “specifically enriched endogenous OCRL”.
As to “DDB_G0284853: mycBP2/Highwire-like protein of D. discoideum”, the “enrichment in GFP-Dd5P4 immunoprecipitates” value in assay [3] is given as “specifically enriched in precipitates from GFP-Dd5P4-expressing cells versus negative control precipitates, but not in precipitates from GFP-Dd5P4^W620A-expressing cells”.

B1: Frabin-GFP: full length Frabin-GFP expressed in Cos7 cells (protein)
chain: MEEIKPASASCVSKEKPSKVSDLISRFEGGSSLSNYSDLKKESAVNLNAPRTPGRHGLTTTPQQKLLSQHLPQRQGNDTDKTQGAQTCVANGVMAAQNQMECEEEKAATLSSDTSIQASEPLLDTHIVNGERDETATAPASPTTDSCDGNASDSSYRTPGIGPVLPLEERGAETETKVQERENGESPLELEQLDQHHEMKETNEQKLHKIANELLLTERAYVNRLDLLDQVFYCKLLEEANRGSFPAEMVNKIFSNISSINAFHSKFLLPELEKRMQEWETTPRIGDILQKLAPFLKMYGEYVKGFDNAMELVKNMTERIPQFKSVVEEIQKQKICGSLTLQHHMLEPVQRIPRYEMLLKDYLRKLPPDSLDWNDAKKSLEIISTAASHSNSAIRKMENLKKLLEIYEMLGEEEDIVNPSNELIKEGQILKLAARNTSAQERYLFLFNNMLLYCVPKFSLVGSKFTVRTRVGIDGMKIVETQNEEYPHTFQVSGKERTLELQASSAQDKEEWIKALQETIDAFHQRHETFRNAIAKDNDIHSEVSTAELGKRAPRWIRDNEVTMCMKCKEPFNALTRRRHHCRACGYVVCWKCSDYKAQLEYDGGKLSKVCKDCYQIISGFTDSEEKKRKGILEIESAEVSGNSVVCSFLQYMEKSKPWQKAWCVIPKQDPLVLYMYGAPQDVRAQATIPLLGYVVDEMPRSADLPHSFKLTQSKSVHSFAADSEELKQKWLKVILLAVTGETPGGPNEHPATLDDHPEPKKKSEC
modifications: left off: GFP, end not stated, kept
Take B1: the “coprecipitation of endogenous OCRL with Frabin-GFP” value in assay [4] is “weak but specific interaction with endogenous OCRL; also recorded: weak, albeit specific, coprecipitation with OCRL”.

B2: GxcU: putative Rho-GEF of D. discoideum (protein)
chain: MDTKNKEILGSTIKAWIGRKRYKTMMVNKTNRDKVAKEILDTEQIYVRNLETIVQFYLKPLRNINPPLLSPKSIQIIFGHIEDLLSLNTELLTSIQDRMTTWYQDKRLGDIFTKMAPYLKVYTEYCGNYDKAVARLKQKSDESRDLQMFLKRVTSENSFGLDLNSLLVTPIQRIPRYKLLLQSLIQLTPVEFSDYPTLAKALENVALVADHINESIREKQNSEKILTIQKRFTGQCPPLLAPLRTFIREGSLTKVCRKDHKKRWFILFSDALVYGNRIDTAVGNPIYKFHRLLPLSNTKIANLDDTKHKNSFQLIHPIKSFTLIADTEQEKSSWMNSFSDAQNFLLRNEGSVARMNKQYRSINILKPKEEETVSTAPVWIPDSEAIQCMECTIKFTTIRRRHHCRRCGNVVCGKCSEQKWTLDQYKKDARVCKTCYNYLSISSSRSNENNVSSSNNLSTPTSTFTATTATATAPFGTLTDGASLADVSSDSEGEDNSSSINDSNPDMPIINGLSSIQIDNTPVILNTVNPSPPLLSQPQPQQPQQPQLQPLQQPLQQPPQPPQPPQTNHKSFIATHTAYNKENSLKSTSPSSSFIETSTSTSASTSTSTSTSTSTSTSTSTSTSTSTSNSTSNSTLTPGPPMLSKSNAGNSSLLDFCKSYIQNSPNVSPAKVEKHKHSSSSSSASNSPMQSRTNLDIPSTTTTSTSKGSISPTQSSESIVLPELKPITHDPLVTSNNSSSTLKVNQPIQHTNSSSKLNVIVSTPQTTQTTENNVNNTNTNTTTTNNNNNNNNNNNNNNNNNNNNNNNNNNNNSDVSSPKPTTKSLPPTPPTKKLPPTPPPKPLPPQPTLPQQPTLPPQPNLPPQPNLPPQPNLPPQPNLPPQPNLPQQPDLSQPPPQQQQQPTLDQAPPRPPKPNQDSRSQSFLCISSTVNSTPPTPPPKRIISTHPANTSFIYQPQQYVSSPNINNVPPPLPPPRIKSQAPIQRD
With B2, in assay [3], the “enrichment in GFP-Dd5P4 immunoprecipitates” value is recorded as “specifically enriched in precipitates from GFP-Dd5P4-expressing cells versus negative control precipitates, but not in precipitates from GFP-Dd5P4^W620A-expressing cells”.

B3: DDB_G0280015: PH domain Interacting with OCRL, 741 amino acid protein of D. discoideum (protein)
chain: MESSSMTTNNNNNNSTISPSSSTTSISTSKNNDFLTLHKAYIDEWLMVSFLPILKTTYDGENNFYDISNLNIKNVNQRNIPFSEQLFALDRQFQNLINQWEKLSRSDQQRAAKIESYQQSFYTFIDRIKSTLEKTMVELGGSLEDSNFLAAAISLKEKQSKNKRLTIMARSRISPGGTSSTQYQHQMHLTGPISIVWNEILIIITRKVNEEVVRLQTENINNNIKNINNSEFNITNDIYQFNNNNLTQANKLEINNQRQKLYQQALSNIVPMLFEWRIMMANAQKVISEEKRFKVNPFIPTTVYDHNSSSFISAPILISTTNKTATTLLNNLNNNNIINNNNNNNNNNNNNNNNNNNNNNNNNSSSNSNNNNNSPISNSPSSSSPSPSSPTLTNRPSFINYDNQNNENNINNNNNNENNIGNNNINNNNSNENSDNKFSEEINISSSPPGTSGMTNSTSNLPTIASPTSWTKAVKRPAMSSSGGNIPILNNLGTSLNNNNNNKQIQDNNNNNLNTINANSNGNNNNSSNNVNSENNNIPTGGIIKQGWMKKRGTKNKSWKKRYFILDMKKTLRYYKDNSKIPHGNNSNNSGGGSSSNNNNCNSGNNNNGLNGGSGKGDQVNGNNISLPIGNNPHFHSSSGSGIPTTSPSMSSSSTSLENNDILSSFDHLKYKGSIDLYTSLVVAIKPSTFNVNINNSGSFKEDNNSYFGMDIITPSRTWNFCCESSKSMEDWLIVLKSANK
Consider B3, for which the “enrichment in GFP-Dd5P4 immunoprecipitates” value in assay [3] is “specifically enriched in precipitates from GFP-Dd5P4-expressing cells versus negative control precipitates, but not in precipitates from GFP-Dd5P4^W620A-expressing cells”.

B4: DDB_G0275301: OCRL-Interacting Bar domain Protein of D. discoideum (protein)
chain: MFKKGLDVLSKTKNAAVSSMTELETESDEVQNAKVALKNMKWSIKLLIQLAKNYFATSDKQVQQGTAFSVILQRFSEKISHTNYIINQTLPLSDSLREVGEGIKNSSTYFQQYTQIFCDKFATNIEALYVGHVKKVATLEKQQEESRIKYNNALNYLKSTQKSGHTGTKLAEKTTEYENAKAYYEQISLNLISATNDMVNYVQREVAVQMKQFVAEQQLMVQECIKMWVIAENKLFNSQSPVNTTSTTSPNTYGDYNNNANTVNLSKLSLDKEEQPPQPYQPPQQHSPPQQTFHQSPPTDFSSQHQQYSFDQSSPQETYQPPQQQQPEGQKSPNPFDDKNPFDN
With B4, the “enrichment in GFP-Dd5P4 immunoprecipitates” value in assay [3] is “specifically enriched in precipitates from GFP-Dd5P4-expressing cells versus negative control precipitates, but not in precipitates from GFP-Dd5P4^W620A-expressing cells”.

Source of the values: PMC6743453 (Molecular Biology of the Cell, 2019).
